Legend:
[1] = target: T1, bacteriophage T4 clamp loader, gp44/62 (Enterobacteria phage T4, UniProt P04526); test: ATPase inhibition assay, wild-type gp44/62; assay type: biochemical; settings: for Selectivity Factor: Ki (γ-complex) / Ki (gp44/62)
T1 sequence (P04526 1-319): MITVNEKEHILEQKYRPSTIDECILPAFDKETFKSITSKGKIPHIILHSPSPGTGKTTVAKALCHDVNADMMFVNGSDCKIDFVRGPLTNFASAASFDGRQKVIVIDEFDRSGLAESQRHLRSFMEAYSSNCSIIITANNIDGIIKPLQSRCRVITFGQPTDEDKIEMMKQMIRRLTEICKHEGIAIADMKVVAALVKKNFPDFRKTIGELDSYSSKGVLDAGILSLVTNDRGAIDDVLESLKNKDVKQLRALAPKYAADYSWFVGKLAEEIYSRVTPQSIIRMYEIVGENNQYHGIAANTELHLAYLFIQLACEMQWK
T1 sequence (P04527 1-187 partner): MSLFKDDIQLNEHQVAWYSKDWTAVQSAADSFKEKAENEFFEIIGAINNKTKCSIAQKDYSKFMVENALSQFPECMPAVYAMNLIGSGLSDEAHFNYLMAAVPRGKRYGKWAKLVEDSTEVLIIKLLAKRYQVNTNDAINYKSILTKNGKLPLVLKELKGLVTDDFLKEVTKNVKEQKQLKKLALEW

[2] = tested on: T4 bacteriophage; test: Plaque forming assay in JA300 E. coli; assay type: cell-based, T4 bacteriophage in E. coli JA300
[3] = tested on: JA300 E. coli cells; test: Toxicity screen against E. coli; assay type: cell-based, Escherichia coli; settings: in suspension or plated on LB/agar for extended periods
[4] = tested on: T4 bacteriophage; test: Plaque forming assay in deoxythymidine kinase deficient E. coli KY895; assay type: cell-based, T4 bacteriophage in E. coli KY895 (tdk-1); settings: 100 µg/ml
Procedure, shortened: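 The plaque assay used the deoxythymidine kinase knockout E. coli strain KY895 in place of JA300. An overnight culture was diluted 1:150 in LB and pre-incubated with the nucleoside for 60 min at 37°C. Cells were infected with ~300 pfu T4 and plated over LB/agar for 24 h at 37°C. Plaques were counted manually; ANOVA and t-test were applied.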

[5] = target: T2, bacteriophage T4 replicase (Enterobacteria phage T4, UniProt P04526); test: Replicase formation; assay type: biochemical; settings: 100 µM inhibitor
T2 sequence (P04526 1-319): T1 sequence (P04526 1-319)
T2 sequence (P04527 1-187 partner): T1 sequence (P04527 1-187 partner)

[6] = tested on: T4 DNA polymerase; test: DNA polymerase activity in the strand displacement assay; assay type: biochemical, bacteriophage T4; settings: absence or presence of 100 µM d5-NITP
[7] = target: T3, gp44/62 opening of CPM-labeled gp45 (Enterobacteria phage T4, UniProt P04526); test: FRET quenching / stopped-flow fluorescence clamp opening assay; assay type: biochemical, bacteriophage T4; settings: 1 mM nucleotide, CPM-labeled gp45 mixed with gp44/62
T3 sequence (P04526 1-319): T1 sequence (P04526 1-319)
T3 sequence (P04527 1-187 partner): T1 sequence (P04527 1-187 partner)

[8] = target: R175L mutant of gp44/62 (Enterobacteria phage T4, UniProt P04526, R175L); test: ATPase inhibition assay, gp44/62 R175L mutant; assay type: biochemical, bacteriophage T4
R175L mutant of gp44/62, sequence (P04526 whole entry R175L, one chain of several): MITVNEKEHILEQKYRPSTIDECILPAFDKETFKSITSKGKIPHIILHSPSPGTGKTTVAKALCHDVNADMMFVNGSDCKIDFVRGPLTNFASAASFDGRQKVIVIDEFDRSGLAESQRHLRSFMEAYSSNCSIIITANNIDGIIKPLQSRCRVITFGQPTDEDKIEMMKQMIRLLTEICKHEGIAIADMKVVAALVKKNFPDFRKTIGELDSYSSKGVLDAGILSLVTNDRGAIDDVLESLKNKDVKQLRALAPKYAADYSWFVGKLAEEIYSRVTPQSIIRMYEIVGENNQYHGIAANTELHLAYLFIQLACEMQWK

[9] = target: T1, bacteriophage T4 clamp loader, gp44/62; settings: read-out: Ki (inhibition constant) against gp44/62; cited from earlier work
[10] = target: T4, gp44/62 (Enterobacteria phage T4, UniProt P04526); test: Hydrolysis of nucleotide substrates by gp44/62; assay type: biochemical, bacteriophage T4; settings: nucleotide substrates at 500 µM
T4 sequence (P04526 1-319): T1 sequence (P04526 1-319)
T4 sequence (P04527 1-187 partner): T1 sequence (P04527 1-187 partner)
Procedure, shortened: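 Wild-type T4 gp44/62 purified from an overproducing strain. Each ribo- or deoxy-nucleotide was supplied as substrate. Hydrolysis was read as Pi release by malachite green.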

[11] = target: E. coli clamp loader, γ-complex (Escherichia coli, UniProt P06710); test: ATPase inhibition assay, γ-complex; assay type: biochemical
[12] = target: R175K mutant of gp44/62 (Enterobacteria phage T4, UniProt P04526, R175K); test: ATPase inhibition assay, gp44/62 R175K mutant; assay type: biochemical, bacteriophage T4
R175K mutant of gp44/62, sequence (P04526 whole entry R175K, one chain of several): as the sequence (P04526 whole entry R175L, one chain of several) above, with L175K counted along it

Structure (SMILES): O=P(O)(O)OP(=O)(O)OP(=O)(O)OC[C@H]1O[C@@H](n2ccc3cc(C4CCCCC4)ccc32)C[C@@H]1O [d5-CHITP, 5-cyclohexyl-indolyl-2’-deoxyriboside triphosphate]
- Selectivity Factor [1]: 0.51

Structure (SMILES): O=[N+]([O-])c1ccc2ccn([C@H]3C[C@H](O)[C@@H](COP(=O)(O)OP(=O)(O)OP(=O)(O)O)O3)c2c1 [d6-NITP, 6-nitro-indolyl-2’-deoxyriboside triphosphate]
- Selectivity Factor [1]: 1.59

Structure (SMILES): O=P(O)(O)OP(=O)(O)OP(=O)(O)OC[C@H]1O[C@@H](n2ccc3cc(C4=CCCCC4)ccc32)C[C@@H]1O [d5-CEITP, 5-cyclohexene-indolyl-2’-deoxyriboside triphosphate]
- Selectivity Factor [1]: 1.18

Structure (SMILES): O=P(O)(O)OP(=O)(O)OP(=O)(O)OC[C@H]1O[C@@H](n2ccc3cc(F)ccc32)C[C@@H]1O [d5-FITP, 5-fluoro-indolyl-2’-deoxyriboside triphosphate]
- Selectivity Factor [1]: < 0.17

Structure (SMILES): O=[N+]([O-])c1ccc2c(ccn2[C@H]2C[C@H](O)[C@@H](CO)O2)c1 [d5-NI, 5-nitro-indolyl-2’-deoxyriboside]
- Inhibition of gp44/62 ([1]; at concentrations greater than 200 µM): does not inhibit
- Fold less protection at 25 µg/mL than at 50 µg/mL ([2]; 25 µg/mL versus 50 µg/mL): ~ 2.5 fold
- Fewer plaques compared to untreated E. coli ([2]; E. coli preincubated with 100 µg/mL): ~ 40%
- Bactericidal or bacteriostatic effect on E. coli [3]: does not produce a significant bactericidal or bacteriostatic effect
- Effect on plaque formation in tdk-1 strain KY895 compared to wild-type JA300 [4]: significantly reduced

Structure (SMILES): O=[N+]([O-])c1ccc2c(ccn2[C@H]2C[C@H](O)[C@@H](COP(=O)(O)OP(=O)(O)OP(=O)(O)O)O2)c1 [d5-NITP, 5-nitro-indolyl-2’-deoxyriboside triphosphate]
- Formation of the replicase complex [5]: inhibits formation of the replicase complex
- Effect on polymerase activity (products generated by polymerase alone) [6]: identical amounts of products are generated
- Amplitude of change in fluorescence (clamp opening) [7]: 0.044 ± 0.002 units

Structure (SMILES): Nc1ncnc2c1ncn2[C@@H]1O[C@H](COP(=O)(O)OP(=O)(O)OP(=O)(O)O)[C@@H](O)[C@H]1O [ATP, reference compound]
- Amplitude of change in fluorescence (clamp opening) [7]: 0.2199 ± 0.0004 units

Structure (SMILES): O=P(O)(O)OP(=O)(O)OP(=O)(O)OC[C@H]1O[C@@H](n2ccc3cc(-c4ccccc4)ccc32)C[C@@H]1O [d5-PhITP, 5-phenyl-indolyl-2’-deoxyriboside triphosphate]
- Selectivity Factor [1]: 0.18

Structure (SMILES): C=Cc1ccc2c(ccn2[C@H]2C[C@H](O)[C@@H](COP(=O)(O)OP(=O)(O)OP(=O)(O)O)O2)c1 [d5-EyITP, 5-ethylene-indolyl-2’-deoxyriboside triphosphate]
- Selectivity Factor [1]: < 0.15
- Fold lower Ki in R175L mutant compared to wild type enzyme [8]: ~ 10 fold

Structure (SMILES): O=P(O)(O)OP(=O)(O)OP(=O)(O)OCC1OC(n2ccc3ccccc32)CC1O (stereo not drawn) [dITP, indolyl-2’-deoxyriboside triphosphate]
- Selectivity Factor [1]: < 0.30

Structure (SMILES): Nc1ncnc2c1ncn2C1OC(COP(=O)(O)OP(=O)(O)NP(=O)(O)O)C(O)C1O (stereo not drawn) [AMP-PNP, 5'-adenylyl-beta, gamma-imidodiphosphate]
- Ki [9]: 1200 µM

Structure (SMILES): C=Cc1ccc2c(ccn2[C@H]2C[C@H](O)[C@@H](CO)O2)c1 [d5-Ey, 5-ethylene-indolyl-2'-deoxyribose]
- Inhibition of plaque formation ([2]; 150 µg/mL): 15%

Structure (SMILES): Nc1ncnc2c1ncn2[C@H]1C[C@H](O)[C@@H](COP(=O)(O)OP(=O)(O)OP(=O)(O)O)O1 [dATP, reference compound]
- Hydrolysis by gp44/62 [10]: hydrolyzes dATP just as efficiently as ATP

Structure (SMILES): OC[C@H]1O[C@@H](n2ccc3cc(F)ccc32)C[C@@H]1O [d5-FI, 5-fluoro-indolyl-2’-deoxyriboside]
- Inhibition of plaque formation ([2]; 100 µg/mL): do not inhibit plaque formation

Structure (SMILES): O=[N+]([O-])c1ccc2c(ccn2[C@@H]2O[C@H](COP(=O)(O)OP(=O)(O)OP(=O)(O)O)[C@@H](O)[C@H]2O)c1 [r5-NITP, 5-nitro-indolyl-2’-ribose triphosphate]
- Hill coefficient ([1]; dose-dependent inhibition of gp44/62 ATPase activity): ~ 1
- Hydrolysis by gp44/62 [10]: incapable of hydrolyzing r5-NITP

Structure (SMILES): CCc1ccc2c(ccn2[C@H]2C[C@H](O)[C@@H](COP(=O)(O)OP(=O)(O)OP(=O)(O)O)O2)c1 [d5-EtITP, 5-ethyl-indolyl-2’-deoxyriboside triphosphate]
- Selectivity Factor [1]: 0.11
- Fold lower Ki in R175L mutant compared to wild type enzyme [8]: ~ 10 fold

Structure (SMILES): O=C(N[C@H](CO)[C@H](O)c1ccc([N+](=O)[O-])cc1)C(Cl)Cl [chloramphenicol, reference compound]
- Decrease in phage infectivity ([2]; bacteriostatic agent control): does not cause an appreciable decrease

Structure (SMILES): Nc1ncnc2c1ncn2[C@@H]1O[C@H](CO[P@](=O)(O)O[P@](=O)(O)O[P@@](=O)(O)S)[C@@H](O)[C@H]1O [ATPγS, reference compound]
- Selectivity Factor [1]: 0.44
- Ki [11]: 13 ± 4.5 µM
- Ki [12]: 14 ± 3.5 µM
- Ki [8]: 33.2 ± 8 µM

Structure (SMILES): Nc1ccc2c(ccn2[C@H]2C[C@H](O)[C@@H](COP(=O)(O)OP(=O)(O)OP(=O)(O)O)O2)c1 [d5-AITP, 5-amino-indolyl-2’-deoxyriboside triphosphate]
- Selectivity Factor [1]: < 0.23

Structure (SMILES): O=[N+]([O-])c1cccc2c1ccn2[C@H]1C[C@H](O)[C@@H](COP(=O)(O)OP(=O)(O)OP(=O)(O)O)O1 [d4-NITP, 4-nitro-indolyl-2’-deoxyriboside triphosphate]
- Selectivity Factor [1]: 0.32
- Fold higher Ki than d5-NITP ([1]; wild type gp44/62): ~ 6 fold

Reference: paper PMC3169429 (ACS chemical biology, 2010)
